Screens deposited in PubChem by The Scripps Research Institute Molecular Screening Center.
A selection: hits, their analogues and other compounds. The true share with any hit is near 2.9%.
OX1R antag-1: antagonists of human orexin 1 receptor; CHO/OX1R cells, Fluo-8 calcium fluorescence, orexin A; actives 0.43% (n = 330,000); inhibition, % at 5 µM; AID 434989; O43613;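 active means inhibition above its plate's threshold, mean inhibition of all tested compounds on the plate plus 3 SD, cut at about 37% in these data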;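 further: 0% = orexin A challenge wells and 100% = SB-334867-A antagonist wells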
Target sequence (O43613 whole entry, looked up): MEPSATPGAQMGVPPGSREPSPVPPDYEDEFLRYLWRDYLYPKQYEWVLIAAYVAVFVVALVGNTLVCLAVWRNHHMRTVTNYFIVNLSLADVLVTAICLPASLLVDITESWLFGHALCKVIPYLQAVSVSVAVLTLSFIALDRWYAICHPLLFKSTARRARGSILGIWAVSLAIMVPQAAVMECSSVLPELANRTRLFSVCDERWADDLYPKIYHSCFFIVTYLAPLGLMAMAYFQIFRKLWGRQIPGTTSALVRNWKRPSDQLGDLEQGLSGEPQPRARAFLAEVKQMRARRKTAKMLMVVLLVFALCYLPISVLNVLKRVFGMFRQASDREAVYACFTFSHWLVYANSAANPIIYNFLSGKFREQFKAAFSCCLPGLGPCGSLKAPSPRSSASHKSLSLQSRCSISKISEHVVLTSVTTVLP
CHO parental Ca: signal in parental CHO cells, OX1R antagonist counter-screen; parental CHO-K1, ATP-induced calcium, Fluo-8 fluorescence; inhibition, % at 5.6 µM; actives 0.63% (n = 330,000);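 active means inhibition above that plate's mean sample inhibition plus 3 SD, cut at about 26% in these data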;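 further: 0% = ATP-challenged DMSO wells and 100% = DMSO wells without ATP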
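Measured by: calcium-sensitive Fluo-8 fluorescence / Test system: CHO parental line / Controls: ATP-challenged DMSO wells low, unchallenged DMSO wells high / Measure: % inhibition / Compound: single nominal dose of 5.6 µM per compound / Replicates: single well per compound, no replicates / Reagent: ATP as calcium-mobilizing challenge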
CHO-K1 Ca ag: counter-screen for M1 agonists: effect in parental CHO-K1 cells; Fluo-8 calcium fluorescence; scaled to maximal ATP response, vehicle zero; activation, % at 3 µM; actives 0.48% (n = 360,000); AID 602248; in the data active means activation above about 15%;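 further: untransfected CHO-K1 host cells lacking M1 receptor as counterscreen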
OX1R antag-2: antagonists of human orexin 1 receptor (OX1R); actives 1.8% (n = 330,000); inhibition, % at 6.6 µM; OX1R-expressing cells, FRET antagonist read-out; AID 485270; in the data active means inhibition mostly above about 38%, no sharp cut-off; inactive means mostly below about 40%;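 further: 0% = agonist challenge alone and 100% = reference antagonist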
CHO-K1 Ca antag: counter-screen for M1 antagonists: effect in parental CHO-K1 cells. ATP-induced calcium, Fluo-8 fluorescence. inhibition, % at 3 µM. actives 0.6% (n = 360,000). AID 602250;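 active means inhibition above a per-plate cutoff, the plate's mean sample inhibition plus 3 SD, cut at about 24% in these data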;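 further: 0% = DMSO plus EC80 ATP and 100% = DMSO alone without ATP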
M1 PAM parental: M1 PAM counterscreen hit in parental CHO-K1 cells | ATP EC20, Fluo-8 calcium fluorescence; 0% at ATP EC20, 100% at ATP max | activation, % at 3 µM | actives 0.02% (n = 360,000);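 active means activation above the run cutoff, the mean activation of all test compounds plus 3 SD, cut at about 40% in these data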;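 further: peak over basal fluorescence ratio in a 140 s read after ATP addition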
Active calls of the source: *; x = no result given.

SMILES	OX1R antag-1	CHO parental Ca	CHO-K1 Ca ag	OX1R antag-2	CHO-K1 Ca antag	M1 PAM parental
CC1(C(=O)O)CCCN(C(=O)c2ccc3c(c2)C(C)(C)CCC3(C)C)C1 (stereo unspecified)	x	x	0	x	9	-11
O=C1/C(=C/c2cccc(F)c2)SC(=S)N1NS(=O)(=O)c1ccccc1	3	-8	1	7	-12	7
Cc1ccc(C(=O)Nc2ccc3nccnc3c2)cc1	-17	-22	0	46	-13	17
CC(=O)Nc1ccc(CNc2nc3cc(-c4cccc(C(F)(F)F)c4)sc3c(=O)n2C)cc1	x	x	0	x	-6	8
O=C(COC(=O)CCC(=O)c1cccs1)NC1CC1	-8	10	16*	19	-2	-5
Cc1ccc(C)c(C(=O)N(Cc2nc(-c3ccc(Cl)cc3)no2)C(C)C)c1	-31	36*	4	28	11	11
CC1CCCCC12NC(=O)N(CC(=O)Nc1ccc3c(c1)OCO3)C2=O (stereo unspecified)	x	x	0	x	13	-9
CCOC(=O)C1C(C(=O)NN)C1C(=O)Nc1ccccc1 (stereo unspecified)	-23	-19	0	15	10	2
N#Cc1c(-c2ccccc2)nc(-c2ccccc2)[nH]c1=O	-13	-16	0	20	-11	9
COCCn1c(C)cc(C(=O)CN2C(=O)NC3(CCCCCCC3)C2=O)c1C	-2	-15	1	63*	-26	10
Cc1nc(SCC(=O)NCC2CCCO2)nc(C)c1C (stereo unspecified)	-13	2	0	7	-7	-1
O=[N+]([O-])c1cc(Cl)cc(C2=NCCN2)c1	-7	-5	0	61*	-15	19
Cc1cccc(C(=O)NC(=S)NNC(=O)c2cccs2)c1	-4	-8	15*	5	4	-10
COc1ccc(NC(=O)c2cc(-c3cc(Cl)ccc3O)n[nH]2)c(OC)c1	20	-24	1	42*	-6	-12
CN(Cc1cnn(C)c1)C(=O)C1CCC(=O)N(Cc2ccc(Cl)cc2)C1 (stereo unspecified)	-15	1	1	7	-5	-20
COc1ccccc1C(=O)Nc1ccc2c(c1)OCCO2	-23	-1	1	11	-6	-2
Cc1ccc2c(c1)N(C(=O)CCC(=O)NCc1ccccn1)CC(C)O2 (stereo unspecified)	-10	18	0	4	-10	9
CCN1C(=O)c2ccccc2S(=O)c2ccc(C(=O)N3CCOCC3)cc21 (stereo unspecified)	-8	7	18*	8	0	7
CC(C)c1ccc(C2c3[nH]c4ccccc4c3C[C@H]3C(=O)N(c4ccccc4C(=O)N4CCC[C@H]4C(=O)O)C(=O)N23)cc1 (stereo partly specified)	1	-4	0	1	25*	-17
COc1ccc(-c2nn(-c3ccccc3)cc2CNC[C@H]2O[C@@H](n3ccc(=O)[nH]c3=O)[C@H](O)[C@@H]2O)cc1	x	x	0	x	-3	-3
CC(C)CN(C(=O)CCNC(=O)c1ccc([N+](=O)[O-])cc1)C1CCS(=O)(=O)C1 (stereo unspecified)	-12	-13	0	35	-7	-10
CC(=O)Nc1ccc(Nc2c3c4c(cccc4n(C)c2=O)C(=O)c2ccccc2-3)cc1	-16	-15	2	28	-6	18
O=[n+]1c2c(n([O-])c3cc(Br)ccc31)CCCC2	-13	-11	0	43	-8	4
O=C(Cn1ccc([N+](=O)[O-])n1)NCc1nc2ccccc2[nH]1	3	-12	17*	37	0	18
Nc1ccc2nc3c(=O)n(C4CCCCC4)c(=O)[nH]c3nc2c1	46*	39*	95*	53	30*	-12
SMILES	OX1R antag-1	CHO parental Ca	CHO-K1 Ca ag	OX1R antag-2	CHO-K1 Ca antag	M1 PAM parental
CC1Cc2ccccc2N1C(=O)COC(=O)c1ccc([N+](=O)[O-])o1 (stereo unspecified)	5	-5	2	40*	-13	6
O=C(CSc1ncccn1)N/N=C/c1cccc([N+](=O)[O-])c1	-10	8	0	72*	0	8
CS(=O)c1nc(-c2ccc(Br)cc2)cc(-c2ccccc2)c1C#N (stereo unspecified)	81*	84*	1	23	16	-11
O=C(CCC1CCCN(C(=O)c2ccsc2)C1)NCc1ccc(F)c(F)c1 (stereo unspecified)	-12	-17	0	7	-12	21
CC(=O)c1c(COC(=O)c2cccc(C)c2)nc2ccccc2[n+]1[O-]	-32	-19	3	15	1	-1
CC(C)OCCCN1C=C2C(=O)C(C)(OC(=O)CCc3ccccc3)C(=O)C=C2C=C1c1ccc(C#N)cc1 (stereo unspecified)	-11	-20	x	35	x	x
CC(=O)Nc1cccc(NC(=O)c2ccccc2OCc2c(C)noc2C)c1	-28	-3	1	19	-2	-11
CN1CCN(CCc2nc3cc(NC(=O)COc4ccc(Cl)cc4)ccc3n2C)CC1	-9	-9	-1	8	26*	-4
CCOC(=O)CSc1cc(C)nc2ccc(OC)cc12	-33	-29	0	27	24*	-19
Cc1cc(C)n2nc(SCC(=O)NC3CCCC(C)C3C)nc2n1 (stereo unspecified)	-11	-2	0	14	2	-9
O=c1[nH]cnc2c1ncn2-c1ccc(N(CCO)CCO)cc1	x	x	0	x	3	-12
CCN(CC)S(=O)(=O)c1ccc(N2CCN(C)CC2)c(NC(=O)CN2C(=O)NC3(CCCCC3)C2=O)c1	x	x	1	x	5	9
CC(OC(=O)CNC(=O)c1ccc2ccccc2c1)C(=O)NC1CCCCC1C (stereo unspecified)	-11	-12	18*	18	7	16
COc1ccccc1C(=O)N1CCN(c2nc3cc(C)cc(C)c3cc2C#N)CC1	x	x	0	x	9	-4
CCCCN1C(=O)/C(=C/C=C2\SCCN2C)SC1=S	x	x	16*	x	17	2
COc1ccc(S(=O)(=O)NCCC(=O)OCc2cc(=O)oc3cc(C)ccc23)cc1[N+](=O)[O-]	x	x	11	x	34*	-13
Cc1cccc(-c2cc3nc(C)cc(C)n3n2)c1	21	-6	-1	65*	21	-15
CCC(C)(C)c1ccc(OCC(=O)Nc2ccncc2)cc1	78*	76*	11	18	13	4
CCN(CC)c1ccc(/C=C(/C#N)c2nc3ccc(C)cc3[nH]2)c(OC(C)C)c1	116*	68*	39*	19	50*	-14
O=C(Nc1nnc([C@@H]2C[C@H](O)[C@@H](CO)O2)s1)Nc1cccc2c1CCCC2	x	x	0	x	-4	24
CC1=CC2=NC(=O)/C(=C/c3coc4ccc(Cl)cc4c3=O)C(=N)N2O1	23	39*	56*	7	27*	-11
C[C@@H]1NC(=O)[C@H](CC(N)=O)NC(=O)c2cc([N+](=O)[O-])cc(I)c2OCC[C@@H](C(=O)NC(CC(=O)O)C(N)=O)NC1=O (stereo partly specified)	-4	-8	x	31	x	x
